For four compounds, Ki and EC50 results are on record in ChEMBL document CHEMBL1123982, “Syntheses and adrenergic activities of ring-fluorinated epinephrines” (J Med Chem, 1988).

Experiment [1] deals with Beta-1 adrenergic receptor (Rattus norvegicus) (UniProt P18090). The experiment can be described thus: Binding affinity against beta-1 adrenergic receptor in rat cerebral cortical membranes by displacement of Dihydro-[3H]-alprenolol.
Experiment [2] has as its target Beta-1 adrenergic receptor (Cavia porcellus, UniProt B0FL73). The experiment can be described thus: Agonistic potency at beta-1 adrenergic receptor for the percent maximal increase in contraction rate of isolated guinea pig atria. It is filed as functional. A digest of the protocol:
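Isolated guinea pig atria, giving percent of maximal rate increase for four individual preparations.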

Experiment [3] concerns the target T1, Adrenergic receptor alpha-2 (Homo sapiens, UniProt P08913+P18825+P18089).
T1 sequence (P08913 whole entry): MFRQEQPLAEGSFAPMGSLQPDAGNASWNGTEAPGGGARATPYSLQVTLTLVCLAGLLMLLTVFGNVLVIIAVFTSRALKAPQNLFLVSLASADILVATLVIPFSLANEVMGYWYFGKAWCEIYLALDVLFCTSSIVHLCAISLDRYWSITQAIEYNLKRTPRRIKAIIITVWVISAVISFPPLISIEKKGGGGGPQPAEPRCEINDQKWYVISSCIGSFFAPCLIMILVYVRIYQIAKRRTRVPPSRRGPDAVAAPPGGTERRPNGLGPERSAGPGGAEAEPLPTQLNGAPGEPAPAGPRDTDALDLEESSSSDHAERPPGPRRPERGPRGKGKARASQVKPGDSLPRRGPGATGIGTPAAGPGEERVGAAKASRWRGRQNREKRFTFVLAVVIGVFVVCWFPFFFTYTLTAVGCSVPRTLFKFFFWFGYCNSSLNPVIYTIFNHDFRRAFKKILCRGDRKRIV
T1 sequence (P18825 whole entry): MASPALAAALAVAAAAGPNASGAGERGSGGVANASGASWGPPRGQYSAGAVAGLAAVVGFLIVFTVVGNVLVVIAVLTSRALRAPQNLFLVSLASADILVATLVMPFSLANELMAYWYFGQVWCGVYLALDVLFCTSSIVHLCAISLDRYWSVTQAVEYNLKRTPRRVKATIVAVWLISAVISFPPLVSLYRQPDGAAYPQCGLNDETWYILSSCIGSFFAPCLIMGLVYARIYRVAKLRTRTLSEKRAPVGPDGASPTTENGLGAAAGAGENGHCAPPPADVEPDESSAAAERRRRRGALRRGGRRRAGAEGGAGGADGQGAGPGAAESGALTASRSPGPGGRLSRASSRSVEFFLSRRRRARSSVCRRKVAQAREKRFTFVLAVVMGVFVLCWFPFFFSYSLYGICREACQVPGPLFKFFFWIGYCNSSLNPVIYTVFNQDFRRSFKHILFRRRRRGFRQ
T1 sequence (P18089 whole entry): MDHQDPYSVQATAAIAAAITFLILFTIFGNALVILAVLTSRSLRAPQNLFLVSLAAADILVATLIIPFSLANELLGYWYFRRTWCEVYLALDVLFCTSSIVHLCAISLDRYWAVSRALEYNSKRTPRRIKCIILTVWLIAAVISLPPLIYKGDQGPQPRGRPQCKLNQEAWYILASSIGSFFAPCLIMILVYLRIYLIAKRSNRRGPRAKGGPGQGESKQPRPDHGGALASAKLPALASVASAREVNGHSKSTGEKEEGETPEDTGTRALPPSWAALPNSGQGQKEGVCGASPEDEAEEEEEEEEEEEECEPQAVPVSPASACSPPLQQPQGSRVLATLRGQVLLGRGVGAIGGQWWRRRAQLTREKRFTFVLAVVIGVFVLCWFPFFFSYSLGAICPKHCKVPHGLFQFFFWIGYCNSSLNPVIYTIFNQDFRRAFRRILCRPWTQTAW
The experiment can be described thus: Binding affinity against alpha 2-Adrenergic receptor in guinea pig cerebral cortical membranes by displacement of [3H]clonidine. Details: species or system Cavia porcellus. Particulars: target entry is the homologue from another species. The method in brief:
(§1)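 Nonspecific binding defined with 10 μM clonidine. Points in triplicate, reported as percent of control; experiment repeated three times.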
On the technique in general: In a radioligand displacement assay an active substance lowers the binding of a labelled ligand.

The next experiment addresses Adrenergic receptor beta (Rattus norvegicus, UniProt P18090+P10608+P26255). The experiment can be described thus: Agonistic potency at beta adrenergic receptor for the stimulation of accumulation of cyclic AMP in cultured C6 glioma cells. It is filed as functional, cell-based. The method in brief: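 C6 glioma cells subcultured the day before and washed in HEPES-buffered saline (pH 7.4). Preincubated 10 min with 30 μM rolipram, then agonist for 10 min. Stopped with 0.1 M HCl. cAMP measured by commercial kit. Adjusted EC50 is taken from dose-response curves.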

Experiment [4] deals with T1, Adrenergic receptor alpha-2. The experiment can be described thus: Agonistic potency at alpha 2-Adrenergic receptor for inhibition of 10 uM forskolin-elicited stimulation of adenylate cyclase in human platelet membranes. It is filed as functional, cell membranes. A digest of the protocol:
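Human platelet membranes (10–15 μg protein/tube) added to medium preincubated 5 min at 37 °C: 0.1 mM [α-32P]ATP, 0.1 mM cAMP, adenosine deaminase, 0.1 mM rolipram, 0.2 mM EGTA, creatine phosphate/kinase, BSA, 1 μM GTP, 10 μM forskolin, 1 mM MgCl2, 50 mM Tris-HCl pH 7.4. Stopped with zinc acetate/Na2CO3. Product is cAMP (pmol/min/mg), triplicate points. Adjusted EC50 is taken from dose-response curves.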

The target is the same in experiment [5]. The experiment can be described thus: Binding affinity against alpha-2 adrenergic receptor in guinea pig cerebral cortical membranes by displacement of [3H]clonidine. The conditions noted are these: target entry is the homologue from another species. Also noted: species or system Cavia porcellus. The method in brief: as §1

Each structure is given as a SMILES string.

Chain of Beta-1 adrenergic receptor (Rattus norvegicus) (P18090 whole entry, looked up): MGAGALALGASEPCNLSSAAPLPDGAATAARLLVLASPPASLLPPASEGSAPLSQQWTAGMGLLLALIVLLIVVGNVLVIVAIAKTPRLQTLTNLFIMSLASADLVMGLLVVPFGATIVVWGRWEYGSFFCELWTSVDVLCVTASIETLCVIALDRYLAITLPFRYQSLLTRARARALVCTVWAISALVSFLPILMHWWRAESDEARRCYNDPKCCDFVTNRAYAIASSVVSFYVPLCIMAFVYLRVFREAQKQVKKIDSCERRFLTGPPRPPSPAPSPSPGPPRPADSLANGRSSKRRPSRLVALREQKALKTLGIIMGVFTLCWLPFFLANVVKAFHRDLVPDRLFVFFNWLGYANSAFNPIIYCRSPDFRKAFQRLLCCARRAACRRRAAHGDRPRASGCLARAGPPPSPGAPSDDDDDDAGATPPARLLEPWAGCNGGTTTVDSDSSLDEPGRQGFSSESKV
Chain of Beta-1 adrenergic receptor (B0FL73 whole entry): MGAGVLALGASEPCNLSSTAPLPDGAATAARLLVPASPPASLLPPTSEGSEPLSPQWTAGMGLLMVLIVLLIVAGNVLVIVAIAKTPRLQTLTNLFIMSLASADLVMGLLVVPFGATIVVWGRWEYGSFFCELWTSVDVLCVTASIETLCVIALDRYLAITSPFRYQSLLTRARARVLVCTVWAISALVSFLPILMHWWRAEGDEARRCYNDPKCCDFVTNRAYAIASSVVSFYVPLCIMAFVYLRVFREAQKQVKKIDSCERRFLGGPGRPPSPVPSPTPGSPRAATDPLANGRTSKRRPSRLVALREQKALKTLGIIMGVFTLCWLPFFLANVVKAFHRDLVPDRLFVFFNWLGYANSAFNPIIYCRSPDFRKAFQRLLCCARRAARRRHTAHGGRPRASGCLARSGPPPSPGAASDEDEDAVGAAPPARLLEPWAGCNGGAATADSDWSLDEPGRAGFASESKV

As usually defined, the Ki is the equilibrium dissociation constant of an inhibitor or competing ligand from its target. Low readings indicate a stronger hold on the target, high ones a looser hold on the target. By EC50 is commonly meant the concentration needed to bring the measured effect to its halfway point. On to `CNC[C@H](O)c1ccc(O)c(O)c1` [EPINEPHRINE], for which, in experiment [1], the affinity corresponds to a Ki of 3000 nM. Besides, in experiment [2], the EC50 was 260 nM.

Compound `NCC(O)c1ccc(O)c(O)c1F` (stereo not given) showed a Ki in experiment [3] of 700 nM.

With `CNCC(O)c1cc(O)c(O)cc1F` (stereo not given), the EC50 at Adrenergic receptor beta was more than 1500 nM; in experiment [4] it was 100 nM; in experiment [2] it was more than 1500 nM. In addition, the figures for the Ki in experiment [3] and in experiment [1] were 9 nM and 63000 nM, respectively.

In the case of `CNCC(O)c1ccc(O)c(O)c1F` (stereo not given), the Ki in experiment [5] worked out at 66 nM. For the same compound, the EC50 in experiment [4] was more than 5000 nM.
